Test [1] deals with HeLa. Kind of test: Cell cycle arrest in TNF-alpha-stimulated human HeLa cells transfected with NFkappaB-Luc assessed as accumulation at diploid G2 phase at 0.1 uM after 8 hrs by propidium iodide-based flow cytometry. Type of test: functional.
Test [2] has as its system HeLa. The experiment in a line: Effect on cell cycle arrest in TNF-alpha-stimulated human HeLa cells assessed as cell aggregate level at 5 uM after 8 hrs by propidium iodide-based flow cytometry. Type of test: functional.
Test [3] has as its system HeLa. Kind of test: Cell cycle arrest in TNF-alpha-stimulated human HeLa cells transfected with NFkappaB-Luc assessed as accumulation at diploid stage at 1 uM after 8 hrs by propidium iodide-based flow cytometry. Type of test: functional.
Test [4] relates to HeLa. The experiment in a line: Cell cycle arrest in TNF-alpha-stimulated human HeLa cells transfected with NFkappaB-Luc assessed as accumulation at diploid G1 phase at 10 uM after 8 hrs by propidium iodide-based flow cytometry. Type of test: functional. The method, boiled down:
(§1)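 HeLa NF-κB-luc cells (stable, hygromycin-selected) were treated with vehicle (1% DMSO) or compound at 40–0.2 µM final for 8 h at 37 °C, 5% CO2. Adherent cells were trypsinized, resuspended in PBS/50% FBS, fixed overnight in 70% ice-cold ethanol and washed with cold PBS/10% FBS, then analysed for cell cycle by flow cytometry.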

For test [5], the system named is HeLa. Kind of test: Effect on cell cycle arrest in TNF-alpha-stimulated human HeLa cells assessed as cell aggregate level at 1 uM after 8 hrs by propidium iodide-based flow cytometry. Type of test: functional.
Test [6] concerns HeLa. Kind of test: Effect on cell cycle arrest in TNF-alpha-stimulated human HeLa cells assessed as cell debris level at 1 uM after 8 hrs by propidium iodide-based flow cytometry. Type of test: functional.
In another test the test system is Blood. The experiment in a line: Antiinflammatory activity in human whole blood assessed as inhibition of IL-1-beta-induced TNFalpha production preincubated 2 hrs before addition of IL1-beta measured after 18 hrs by ELISA. The format is functional, tissue-based. The conditions noted are these: Homo sapiens, Blood. Summed up: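 Human blood from donors with white count in the normal range, diluted 1:10 in RPMI-1640 with 10% FBS, penicillin and streptomycin. Aliquots were preincubated with vehicle (0.1% DMSO final) or compound at 10, 3, 1, 0.3 or 0.1 µM final for 2 h at 37 °C, 5% CO2. IL-1β (200 U/mL) was then added for 18 h, and plasma was collected and frozen. Cytokine was measured by ELISA.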

The subject of test [7] is HeLa. The experiment in a line: Cell cycle arrest in TNF-alpha-stimulated human HeLa cells transfected with NFkappaB-Luc assessed as accumulation at S phase at 0.5 uM after 8 hrs by propidium iodide-based flow cytometry. The format is functional. The method, boiled down: as §1
Test [8] deals with HeLa. The experiment in a line: Cell cycle arrest in TNF-alpha-stimulated human HeLa cells transfected with NFkappaB-Luc assessed as accumulation at diploid G1 phase at 0.5 uM after 8 hrs by propidium iodide-based flow cytometry. Type of test: functional. The method, boiled down: as §1
Test [9] concerns HeLa. Kind of test: Cell cycle arrest in TNF-alpha-stimulated human HeLa cells transfected with NFkappaB-Luc assessed as accumulation at diploid G2 phase at 10 uM after 8 hrs by propidium iodide-based flow cytometry. Type of test: functional. The method, boiled down:
as §1

`CCOC(=O)[C@]1(c2ccccc2)N=C(c2ccccc2)N(Cc2ccccc2)[C@@H]1c1ccccc1` (racemic): the Activity amounted to 14.03% in the test on HeLa [1]; 0% with HeLa [2]; 100% with HeLa [3]; 68.19% in the test on HeLa [4]; 0% in the test with HeLa [5]; 4.88% in the test on HeLa [6]. Besides, the Activity came out at 22.52% in the test with HeLa [7], 64.08% with HeLa [8] and 15.01% in the test on HeLa [9]. Further, the IC50 in the test on Blood turned out to be 1180 nM.

For the origin of these results see ChEMBL document CHEMBL1140925, “Nuclear factor-kappaB mediated inhibition of cytokine production by imidazoline scaffolds” (J Med Chem, 2009).
